Read-outs that look alike come from different tables or passages of the source. Marks after values point to notes of the source that are not given here.
Assays:
[1] = Single oral dose pharmacokinetics of dotinurad in plasma, phase 1 study; format: in vivo, human (healthy Chinese adults); conditions: for Vd/F / half-life / AUC(0-inf) / Cmax / Tmax: human, plasma
Summary of the method: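 Healthy nonsmoking Chinese adults (18–45 y, weight ≥ 50 kg) took a single oral tablet dose (1 mg n=8, 4 mg n=10, 10 mg n=8) on Day 1 after a 10-h fast. Plasma was sampled 0–48 h, separated at 2000 g for 10 min at 4 °C, and stored at −80 °C. Samples had solid-phase pretreatment, then LC-MS/MS (LOQ 1 ng/mL). Noncompartmental parameters are mean ± SD, tmax median (min–max).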

[2] = Multiple once-daily oral dose pharmacokinetics of dotinurad in plasma; format: in vivo, human (healthy Chinese adults)
Summary of the method: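 In the 4-mg cohort (n=10, screening serum urate ≥ 5.5 mg/dL), a single Day 1 dose was followed by a 3-day washout. The test compound was then given orally once daily on Days 4–10, each morning after a 10-h fast. Plasma sampled 0–72 h after the Day 10 dose was assayed by LC-MS/MS (LOQ 1 ng/mL). Parameters are noncompartmental, with accumulation relative to Day 1. Mean ± SD; tss,max median (min–max).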

[3] = Safety and tolerability: treatment-emergent adverse events; format: in vivo, human (healthy Chinese adults)
Summary of the method: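 Oral tablets were given fasted to three cohorts: 1 mg single (n=8), 4 mg single then 7-day once-daily (n=10), and 10 mg single (n=8). Safety covered TEAEs, hematology, blood chemistry, urinalysis, vital signs, weight, 12-lead ECG and physical examination. AEs were coded with MedDRA v25.0. The safety set was subjects with ≥ 1 dose and ≥ 1 postdose assessment, reported as n (%).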

[4] = test system: serum urate; conditions: Chinese patients with gout, cited from earlier work
[5] = 4 mg once daily for 7 days, Day 10, N = 10, mean ± SD
[6] = 4 mg once daily for 7 days, Day 10 vs Day 1, N = 10, mean ± SD
[7] = Cohort A, 1 mg single dose, N = 8
[8] = Cohort A, 1 mg single dose, N = 8, determined as drug-related TEAE
[9] = Cohort B, 4 mg single and multiple doses, N = 10
[10] = Cohort C, 10 mg single dose, N = 8

O=C(c1cc(Cl)c(O)c(Cl)c1)N1CS(=O)(=O)c2ccccc21 [Dotinurad]
time at which mean plasma concentration reached maximum ([1]; across single oral doses of 1, 4 and 10 mg): 3.00 to 3.50 h
CL/F ([1]; across the single-dose range of 1–10 mg): 0.757 to 0.834 L/h
Vd/F ([1]; oral): 11.1 to 11.7 L
half-life ([1]; oral): ~600 min
AUC(0-inf) ([1]; po, 1 mg): 1360 ± 288 ng·h/mL
Cmax ([1]; po, 1 mg): 104 ± 18.5 ng/mL
Tmax ([1]; po, 1 mg): 3.5 h
Vd/F ([1]; po, 1 mg): 11.1 ± 2.06 L
half-life ([1]; po, 1 mg): 606 ± 75.6 min
AUC(0-inf) ([1]; po, 4 mg): 4890 ± 683 ng·h/mL
Cmax ([1]; po, 4 mg): 365 ± 35.2 ng/mL
Tmax ([1]; po, 4 mg): 3 h
Vd/F ([1]; po, 4 mg): 11.7 ± 1.12 L
AUC(0-inf) ([1]; po, 10 mg): 13600 ± 2480 ng·h/mL
Cmax ([1]; po, 10 mg): 964 ± 101 ng/mL
Tmax ([1]; po, 10 mg): 3 h
Vd/F ([1]; po, 10 mg): 11.6 ± 1.1 L
half-life ([1]; po, 10 mg): 654 ± 91.8 min
CL/F ([1]; single oral dose 1 mg, fasted, Cohort A, N = 8, mean ± SD): 0.764 ± 0.147 L/h
CL/F ([1]; single oral dose 4 mg, fasted, Cohort B Day 1, N = 10, mean ± SD): 0.834 ± 0.130 L/h
CL/F ([1]; single oral dose 10 mg, fasted, Cohort C, N = 8, mean ± SD): 0.757 ± 0.134 L/h
mean plasma concentration relative to the corresponding maximum concentration ([1]; within 48 h after single oral doses of 1 to 10 mg): below 10%
CLss/F [2, 5]: 0.923 ± 0.183 L/h
Css,av [2, 5]: 186 ± 31.8 ng/mL
Css,max [2, 5]: 397 ± 69.4 ng/mL
Css,min [2, 5]: 65.4 ± 22.1 ng/mL
tss,max ([2]; 4 mg once daily for 7 days, Day 10, N = 10, median (min–max)): 3.00 (2.00–6.00) h
Rac(AUC0–24h) accumulation ratio [2, 6]: 1.13 ± 0.121
Rac(Cmax) accumulation ratio [2, 6]: 1.09 ± 0.185
AUC ([2]; human, plasma, oral, 4 mg): 4470 ± 762 ng·h/mL
Vd/F ([2]; human, plasma, oral, 4 mg): 13.2 ± 1.64 L
half-life ([2]; human, plasma, oral, 4 mg): 606 ± 103 min
mean plasma concentration relative to the corresponding maximum concentration ([2]; within 72 h after Day 10 dose, 4 mg once daily for 7 days): below 1%
dose dependence of TEAEs ([3]; 1, 4 and 10 mg cohorts): No dose-dependent TEAEs were observed
Number of subjects with at least one TEAE, any severity [3, 7]: 2 (25.0) n (%)
Number of subjects with at least one TEAE, mild [3, 7]: 2 (25.0) n (%)
Number of subjects with at least one TEAE, moderate [3, 7]: 0 n (%)
Number of subjects with at least one TEAE, severe [3, 7]: 0 n (%)
TEAE: Blood bilirubin increased (mild) [3, 7]: 0 n (%)
TEAE: Body temperature increased (mild) [3, 7]: 0 n (%)
TEAE: Alanine aminotransferase increased (mild) [3, 8]: 1 (12.5)^a n (%)
TEAE: Blood triglycerides increased (mild) [3, 8]: 1 (12.5)^a n (%)
Number of subjects with at least one TEAE, any severity [3, 9]: 2 (20.0) n (%)
Number of subjects with at least one TEAE, mild [3, 9]: 2 (20.0) n (%)
Number of subjects with at least one TEAE, moderate [3, 9]: 0 n (%)
Number of subjects with at least one TEAE, severe [3, 9]: 0 n (%)
TEAE: Alanine aminotransferase increased (mild) [3, 9]: 0 n (%)
TEAE: Blood bilirubin increased (mild) [3, 9]: 1 (10.0) n (%)
TEAE: Blood triglycerides increased (mild) [3, 9]: 0 n (%)
TEAE: Body temperature increased (mild) [3, 9]: 1 (10.0) n (%)
Number of subjects with at least one TEAE, any severity [3, 10]: 0 n (%)
Number of subjects with at least one TEAE, mild [3, 10]: 0 n (%)
Number of subjects with at least one TEAE, moderate [3, 10]: 0 n (%)
Number of subjects with at least one TEAE, severe [3, 10]: 0 n (%)
TEAE: Alanine aminotransferase increased (mild) [3, 10]: 0 n (%)
TEAE: Blood bilirubin increased (mild) [3, 10]: 0 n (%)
TEAE: Blood triglycerides increased (mild) [3, 10]: 0 n (%)
TEAE: Body temperature increased (mild) [3, 10]: 0 n (%)
Number of subjects with at least one TEAE, any severity ([3]; Total, all cohorts, N = 26): 4 (15.4) n (%)
Number of subjects with at least one TEAE, mild ([3]; Total, all cohorts, N = 26): 4 (15.4) n (%)
Number of subjects with at least one TEAE, moderate ([3]; Total, all cohorts, N = 26): 0 n (%)
Number of subjects with at least one TEAE, severe ([3]; Total, all cohorts, N = 26): 0 n (%)
TEAE: Alanine aminotransferase increased (mild) ([3]; Total, all cohorts, N = 26): 1 (3.8) n (%)
TEAE: Blood bilirubin increased (mild) ([3]; Total, all cohorts, N = 26): 1 (3.8) n (%)
TEAE: Blood triglycerides increased (mild) ([3]; Total, all cohorts, N = 26): 1 (3.8) n (%)
TEAE: Body temperature increased (mild) ([3]; Total, all cohorts, N = 26): 1 (3.8) n (%)
severity and outcome of TEAEs ([3]; all cohorts): All the TEAEs were mild and resolved without any treatment
fatal TEAE, serious TEAE, or TEAE leading to discontinuation of study drug ([3]; all cohorts, 1–10 mg): No fatal TEAE, serious TEAE, or TEAE leading to discontinuation of study drug was reported
subjects who experienced at least 1 TEAE ([3]; all cohorts, 4 of 26 subjects): 15.4%
subjects who experienced at least 1 TEAE ([3]; single and multiple doses of 4 mg (Cohort B), 2/10 subjects): 20.0%
subjects who experienced at least 1 TEAE ([3]; single dose 1 mg (Cohort A), 2/8 subjects): 25.0%
reduction of serum urate ([4]; 2 mg, Week 12): 37.9%
reduction of serum urate ([4]; 4 mg, Week 24): 45.9%
